Key:
[1] = tested on: M9-ENL1 cells; test: Cytotoxicity against M9-ENL1 leukemia cells; type: cell-based; settings: for fold lower LC50 of C9 analog vs. C14-functionalized counterpart: 4, 6, 11 compared to 5, 7, 12
[2] = Human umbilical cord blood cell cytotoxicity test; type: cell-based; settings: human, hUBC LC50, human umbilical cord blood cells, cell viability, mean ± SD (n = 3)
Outline: (§1)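 Fresh cord blood (within 48 h of collection) was separated on a Ficoll-Paque gradient and cultured without cryopreservation at 37 °C, 5% CO2, in serum-free Iscove's MDM with 20% BIT 9500, LDL and β-mercaptoethanol. Cells got ≥3 doses of test compound from DMSO stock for 24 h, were stained for CD45, CD34 and DAPI, and were analysed by flow cytometry. Viable CD34+CD45dim percentage was compared with vehicle.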

[3] = Solubility in buffered solutions at neutral pH; type: physicochemical
[4] = tested on: human umbilical cord blood cells (hUBC); test: Human umbilical cord blood cell cytotoxicity test; type: cell-based; settings: read-out: hUBC LC50; human umbilical cord blood cells, 24 h, cell viability, mean ± SD (n = 3)
Outline: as §1

Structure (SMILES): C=C1C(=O)O[C@H]2[C@H]1C[C@H](OC(C(=O)OCC)c1ccc(C(F)(F)F)cc1)/C(C)=C/CC[C@@]1(C)O[C@@H]21 (stereo partly drawn) [Compound 22, ethyl 2-(((3aR,5S,9aR,10aS,10bS,E)-6,9a-dimethyl-3-methylene-2-oxo-2,3,3a,4,5,8,9,9a,10a,10b-decahydrooxireno [2′,3′:9,10]cyclodeca[1,2-b]furan-5-yl)oxy)-2-(4-(trifluoromethyl)phenyl)acetate]
- fold lower LC50 than the phenyl-containing counterparts (18, 19) [1]: 2- to 3 fold

Structure (SMILES): C=C1C(=O)O[C@H]2[C@H]1C[C@H](OC(C(=O)OCC)c1ccc(C(F)(F)F)cc1)/C(C)=C/CC[C@@]1(C)O[C@@H]21 (stereo partly drawn) [Compound 22a, ethyl 2-(((3aR,5S,9aR,10aS,10bS,E)-6,9a-dimethyl-3-methylene-2-oxo-2,3,3a,4,5,8,9,9a,10a,10b-decahydrooxireno [2′,3′:9,10]cyclodeca[1,2-b]furan-5-yl)oxy)-2-(4-(trifluoromethyl)phenyl)acetate]
- CC50 at 24 h [2]: > 5 µM

Structure (SMILES): C=C1C(=O)O[C@H]2[C@H]1C[C@H](OC(C(=O)OCCN1CCOCC1)c1ccccc1)/C(C)=C/CC[C@@]1(C)O[C@@H]21 (stereo partly drawn) [Compound 27, 2-morpholinoethyl2-(((3aR,5S,9aR,10aS,10bS,E)-6,9a-dimethyl-3-methylene-2-oxo-2,3,3a,4,5,8,9,9a,10a,10b-decahydrooxireno[2′,3′:9,10]cyclodeca[1,2-b]furan-5-yl)oxy)-2-phenyl acetate]
- solubility in buffered solutions [3]: improved solubility
- fold reduction of activity compared to PTL [1]: 3 to 5 folds

Structure (SMILES): C=C1C(=O)O[C@H]2[C@H]1C[C@H](OC(=O)c1cc(-c3ccc(Cl)cc3)on1)/C(C)=C/CC[C@@]1(C)O[C@@H]21 [Compound 11, (3aR,5S,9aR,10aS,10bS,E)-6,9a-dimethyl-3-methylene-2-oxo-2,3,3a,4,5,8,9,9a,10a,10b-decahydrooxireno[2′,3′:9,10] cyclodeca[1,2-b]furan-5-yl 5-(4-chlorophenyl)isoxazole-3-carboxylate]
- fold lower LC50 of C9 analog vs. C14-functionalized counterpart [1]: 2- to 3 fold

Structure (SMILES): C=C1C(=O)O[C@H]2[C@H]1C[C@H](OC(=O)c1cn(C)c3ccccc13)/C(C)=C/CC[C@@]1(C)O[C@@H]21 [Compound 6, (3aS,5S,9aR,10aS,10bS,E)-6,9a-dimethyl-3-methylene-2-oxo-2,3,3a,4,5,8,9,9a,10a,10b decahydrooxireno [2′,3′:9,10] cyclodeca[1,2-b]furan-5-yl 1-methyl-1H-indole-3-carboxylate]
- fold lower LC50 of C9 analog vs. C14-functionalized counterpart [1]: 2- to 3 fold

Structure (SMILES): C=C1C(=O)O[C@H]2[C@H]1CC/C(C)=C/CC[C@@]1(C)O[C@@H]21 [PTL, parthenolide, reference compound]
- CC50 at 24 h [2]: > 20 µM

Structure (SMILES): C=C1C(=O)O[C@H]2[C@H]1C[C@H](OC(=O)c1ccc3ccccc3c1)/C(C)=C/CC[C@@]1(C)O[C@@H]21 [Compound 4, (3aS,5S,9aR,10aS,10bS,E)-6,9a-dimethyl-3-methylene-2oxo2,3,3a,4,5,8,9,9a,10a,10bdecahydrooxireno[2′,3′:9,10]cycl odeca [1,2-b]furan-5-yl 2-naphthoate]
- fold lower LC50 of C9 analog vs. C14-functionalized counterpart [1]: 2- to 3 fold

Structure (SMILES): C=C1C(=O)O[C@@H]2[C@@H]1CC/C(COC(C(=O)OCC)c1ccc(C(F)(F)F)cc1)=C/CC[C@]1(C)O[C@H]21 (stereo partly drawn) [Compound 23, ethyl 2-(((3aR,9aR,10aS,10bS,Z)-9a-methyl-3-methylene-2-oxo-2,3,3a,4,5,8,9,9a,10a,10b-decahydrooxireno[2′,3′:9,10]cyclodeca[1,2-b]furan-6-yl)methoxy)-2-(4-(trifluoromethyl)phenyl)acetate]
- fold lower LC50 than the phenyl-containing counterparts (18, 19) [1]: 2- to 3 fold

Structure (SMILES): C=C1C(=O)O[C@H]2[C@H]1CC/C(COC(C(=O)OCCN1CCCC1)c1ccccc1)=C/CC[C@@]1(C)O[C@@H]21 (stereo partly drawn) [Compound 29, 2-(pyrrolidin-1-yl)ethyl 2-(((3aR,5S,9aR,10aS,10bS,E)-6,9a-dimethyl-3-methylene-2-oxo-2,3,3a,4,5,8,9,9a,10a,10b-decahydrooxireno[2′,3′:9,10]cyclodeca[1,2-b]furan-5-yl)oxy)-2-phenylacetate]
- solubility in buffered solutions [3]: improved solubility
- fold reduction of activity compared to PTL [1]: 3 to 5 folds

Structure (SMILES): C=C1C(=O)O[C@@H]2[C@@H]1CC/C(COC(C(=O)OCC)c1ccc(C(F)(F)F)cc1)=C/CC[C@]1(C)O[C@H]21 (stereo partly drawn) [Compound 23b, ethyl 2-(((3aR,9aR,10aS,10bS,Z)-9a-methyl-3-methylene-2-oxo-2,3,3a,4,5,8,9,9a,10a,10b-decahydrooxireno[2′,3′:9,10]cyclodeca[1,2-b]furan-6-yl)methoxy)-2-(4-(trifluoromethyl)phenyl)acetate]
- CC50 [4]: > 5 µM

Structure (SMILES): C=C1C(=O)O[C@H]2[C@H]1C[C@H](OC(C(=O)OCc1ccccc1)c1ccccc1)/C(C)=C/CC[C@@]1(C)O[C@@H]21 (stereo partly drawn) [Compound 25a, benzyl 2-(((3aR,5S,9aR,10aS,10bS,E)-6,9a-dimethyl-3-methylene-2-oxo-2,3,3a,4,5,8,9,9a,10a,10b-decahydrooxireno [2′,3′:9,10]cyclodeca[1,2-b]furan-5-yl)oxy)-2-phenylacetate]
- CC50 at 24 h [2]: > 5 µM

Structure (SMILES): C=C1C(=O)O[C@H]2[C@H]1CC/C(COCc1ccccc1)=C/CC[C@@]1(C)O[C@@H]21 [Compound 14, (3aR,9aR,10aS,10bS,Z)-6-((benzyloxy)methyl)-9a-methyl-3-methylene-3a,4,5,8,9,9a,10a,10b-octahydrooxireno[2′,3′:9,10] cyclodeca[1,2-b]furan-2(3H)-one]
- fold lower cytotoxicity compared to C14-benzoylated counterpart [1]: 2 fold

Structure (SMILES): C=C1C(=O)O[C@H]2[C@H]1C[C@H](OC(C(=O)OCC)c1ccccc1C(F)(F)F)/C(C)=C/CC[C@@]1(C)O[C@@H]21 (stereo partly drawn) [Compound 20, ethyl2-(((3aR,5S,9aR,10aS,10bS,E)-6,9a-dimethyl-3-methylene-2-oxo-2,3,3a,4,5,8,9,9a,10a,10b-decahydrooxireno [2′,3′:9,10]cyclodeca[1,2-b]furan-5-yl)oxy)-2-(2-(trifluoromethyl)phenyl)acetate]
- fold lower LC50 than the phenyl-containing counterparts (18, 19) [1]: 2- to 3 fold

Structure (SMILES): C=C1C(=O)O[C@H]2[C@H]1C[C@H](OC(C(=O)OCc1ccccc1)c1ccccc1)/C(C)=C/CC[C@@]1(C)O[C@@H]21 (stereo partly drawn) [Compound 25b, benzyl 2-(((3aR,5S,9aR,10aS,10bS,E)-6,9a-dimethyl-3-methylene-2-oxo-2,3,3a,4,5,8,9,9a,10a,10b-decahydrooxireno [2′,3′:9,10]cyclodeca[1,2-b]furan-5-yl)oxy)-2-phenylacetate]
- CC50 [4]: > 5 µM

Structure (SMILES): C=C1C(=O)O[C@H]2[C@H]1CC/C(COC(C(=O)OCCN1CCOCC1)c1ccccc1)=C/CC[C@@]1(C)O[C@@H]21 (stereo partly drawn) [Compound 28, 2-morpholinoethyl 2-(((3aR,9aR,10aS,10bS,Z)-9a-methyl-3-methylene-2-oxo-2,3,3a,4,5,8,9,9a,10a,10b-decahydrooxireno [2′,3′:9,10]cyclodeca[1,2-b]furan-6-yl)methoxy)-2-phenylacetate]
- solubility in buffered solutions [3]: improved solubility
- fold reduction of activity compared to PTL [1]: 3 to 5 folds

Structure (SMILES): C=C1C(=O)O[C@H]2[C@H]1CC/C(COC(C(=O)OCC)c1ccccc1C(F)(F)F)=C/CC[C@@]1(C)O[C@@H]21 (stereo partly drawn) [Compound 21, ethyl2-(((3aR,9aR,10aS,10bS,Z)-9a-methyl-3-methylene-2-oxo-2,3,3a,4,5,8,9,9a,10a,10b-decahydrooxireno[2′,3′:9,10]cyclodeca[1,2-b]furan-6-yl)methoxy)-2-(2-(trifluoromethyl)phenyl)acetate]
- fold lower LC50 than the phenyl-containing counterparts (18, 19) [1]: 2- to 3 fold

Reference: publication PMC5083853 (Bioorganic & medicinal chemistry, 2016)
